The list is not random: actives were taken first. Their share in the collection is about 3.5%.
MrgX1 PAM – positive allosteric modulators of MrgX1, primary screen, HEK293 cells, Fluo-4 calcium flux; B-score at 10 µM; 310,000 compounds, 0.63% hits; Mas-related G-protein coupled receptor member X1 (Homo sapiens), Q96LB2; FDSS; stronger effect = higher value; AID 588675, 2011;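 active means plate-corrected calcium response at least 3 library SD above typical, normal starting fluorescence, not activating the receptor alone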;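 further: compound read alongside a low EC10 to EC30 dose of BAM8-22 agonist; peak minus trough fluorescence over baseline measured at the second addition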
Target sequence (Q96LB2 whole entry, looked up): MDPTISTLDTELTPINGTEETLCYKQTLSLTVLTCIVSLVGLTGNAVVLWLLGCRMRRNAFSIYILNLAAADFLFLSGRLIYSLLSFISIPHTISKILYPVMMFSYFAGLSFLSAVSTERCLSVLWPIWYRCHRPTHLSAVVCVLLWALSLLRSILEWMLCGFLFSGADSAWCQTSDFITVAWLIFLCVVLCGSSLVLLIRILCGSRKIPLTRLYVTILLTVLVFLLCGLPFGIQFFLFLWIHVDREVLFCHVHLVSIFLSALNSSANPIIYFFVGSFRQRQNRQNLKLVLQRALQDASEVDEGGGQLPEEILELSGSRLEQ
MrgX1 antag – antagonists of human MrgX1 receptor, primary screen, HEK293 cells, Fluo-4 calcium flux | BAM8-22 antagonism; stronger effect = lower value | B-score at 10 µM | 310,000 compounds, 1.3% hits;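 active means calcium-response B-score plate-corrected more than 3 library SD below zero, starting fluorescence within 5 deviations, no agonist response on first addition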;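 further: peak minus trough fluorescence over baseline after final BAM8-22 challenge near maximal dose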
RGS4 inh – RGS4 inhibitors, primary screen, cell-based, HEK293 M3R inducible RGS4, calcium flux; 310,000 compounds, 0.45% hits; Regulator of G-protein signaling 4 (Homo sapiens), P49798; AID 463165, 2010; B-score at 10 µM; Fluo-4 calcium flux; stronger effect = higher value; triggered by carbachol at its EC20;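 active means B-score, a plate-corrected calcium signal, over three deviations above library mean, with baseline fluorescence within five deviations of library mean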;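 further: RGS4 expression induced by doxycycline in cells with stable M3 receptor; B-score is computed from the integrated fluorescence ratio over baseline after carbachol; higher B-score means a larger calcium signal and so more RGS4 inhibition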
Target sequence (P49798 whole entry, looked up): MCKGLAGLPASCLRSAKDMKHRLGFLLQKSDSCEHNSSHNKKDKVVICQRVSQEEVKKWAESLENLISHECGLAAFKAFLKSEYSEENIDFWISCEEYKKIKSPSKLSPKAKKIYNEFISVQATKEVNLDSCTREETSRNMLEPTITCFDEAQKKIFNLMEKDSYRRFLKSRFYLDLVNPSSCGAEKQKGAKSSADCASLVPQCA
RGS4 pot – RGS4 potentiators or activators, primary screen, cell-based, HEK293 M3R inducible RGS4, calcium flux; carbachol calcium flux Fluo4; stronger effect = lower value; B-score at 10 µM; 310,000 compounds, 0.92% hits; AID 463111, 2010;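 active means B-score of the integrated calcium signal more than 4 SD below the library mean, with starting fluorescence not abnormally high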;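 further: negative B-score means reduced calcium response which marks RGS4 activation or potentiation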
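test system = M3R-expressing HEK293 line, RGS4 induced by doxycycline | probe or stimulus = carbachol at ECmax as muscarinic agonist stimulus | timing = dye loading 30 min 37 °C, buffer rest 30 min RT | signal = calcium dye Fluo4 fluorescence | evaluation = B score from integrated fluorescence ratio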
MrgX1 ag – agonists of human MrgX1 receptor, primary screen, HEK293 cells, Fluo-4 calcium flux | Fluo-4 calcium fluorescence, agonist mode; stronger effect = higher value | AID 588627, 2011 | B-score at 10 µM | Mas-related G-protein coupled receptor member X1 (Homo sapiens), Q96LB2 | 310,000 compounds, 0.44% hits;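 active means calcium response B-score plate-corrected fluorescence ratio at least 3 library SD, with starting fluorescence B-score inside 5 SD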
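System: HEK293 cells stably expressing human MrgX1 receptor; Dosing: test compound in the initial addition of three; Schedule: overnight plating, then 30 min 37 °C plus 30 min room-temperature dye loading; Detection: kinetic calcium dye fluorescence, Fluo-4 NW; Controls: per-plate positive and negative controls for Z′ factor.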
RGS4 block valid – enhanced carbachol calcium response, M3R/RGS4 cells, RGS4 inhibitor project, cell-based, validation screen, HEK293 M3R/RGS4, calcium flux. shares compounds with RGS4 inh. carbachol calcium Fluo-4 fluorescence; carbachol added at its EC20; 0 = buffer wells, 100 = carbachol control. calcium response, % at 10 µM. 1,700 compounds, 65% hits;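 active means duplicate-averaged calcium response above the buffer-only control mean plus 5 SD of those controls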;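 further: integrated fluorescence ratio F max minus min over baseline F0; higher response in RGS4-induced cells means RGS4 inhibition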
RGS4 uninduced – carbachol calcium response in non-induced M3R cells, confirmation, counter-screen for RGS4 inhibitor project, cell-based, HEK293 M3R; 1,900 compounds, 20% hits; activity (percent), % at 10 µM; AID 493000, 2010; shares compounds with RGS4 inh; carbachol calcium Fluo-4; submaximal (EC20) carbachol stimulus; buffer wells 0%, carbachol control wells 100%; call rule not given here;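 further: RGS4 induction absent so cells express M3R without RGS4; higher means more calcium signal and flags a non-specific hit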
M3R basal Ca ctr – signal in non-induced cells without carbachol, RGS4 inhibitor counter-screen; calcium response (agonist-mode artifact), % at 10 µM; shares compounds with RGS4 inh; 1,900 compounds, 22% hits; HEK293 M3R/RGS4 non-induced, Fluo-4 calcium, no carbachol; normalised: buffer wells 0%, carbachol wells 100%;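 active means duplicate-averaged calcium rise in uninduced cells above buffer wells' mean plus 5 SD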
Each line names hits and unclear results; the compound was inactive in the other large screens (follow-up assays come after a bar, where shown).

CCOC(=O)c1c(C)[nH]c(C)c1S(=O)(=O)NCCc1cccs1	none
COC(=O)c1ccc(N2NC(=O)/C(=C/c3cc(OC)c(O)c(OC)c3)C2=O)cc1	none | RGS4 block valid inactive | RGS4 uninduced inactive | M3R basal Ca ctr 30%
COc1ccc(/C=C(\C#N)C(=O)Nc2ccc3[nH]c(=O)[nH]c3c2)cc1	none
Cc1nnc(SCC(=O)NCc2ccc(F)cc2)[nH]c1=O	none
COc1ccc(N2CCN(C(=O)C3CCC(Cn4c(=S)[nH]c5ccccc5c4=O)CC3)CC2)cc1 (centres undefined)	none | RGS4 uninduced inactive | M3R basal Ca ctr inactive
CC(Oc1ccccc1F)C(=O)NNC(=O)CC(C)c1ccccc1 (centres undefined)	none
CN(C)C=NC(=O)c1ccc(N2CCN(c3ncc(C(F)(F)F)cc3Cl)CC2)cc1	RGS4 inh 8.2 | RGS4 block valid 18% | RGS4 uninduced inactive | M3R basal Ca ctr inactive
Cc1cccc(NC(=S)NNC(=O)c2csc3c2CCC(C)C3)c1 (centres undefined)	RGS4 inh 6.13 | RGS4 block valid 16.0% | RGS4 uninduced inactive | M3R basal Ca ctr inactive
O=C(O)C1=NOC(CNc2ncc(C(F)(F)F)cc2Cl)C1 (centres undefined)	RGS4 inh 5.01 | RGS4 block valid 5.0% | RGS4 uninduced 48.5% | M3R basal Ca ctr inactive
CCC1CN(S(=O)(=O)c2ccc3c(c2)NC(=O)CC(=O)N3)c2cc(Cl)ccc2O1 (centres undefined)	none
CCN1C(=O)/C(=C\c2ccncc2)SC1=Nc1ccc(C)c(C)c1	RGS4 inh 8.2 | RGS4 block valid 30% | RGS4 uninduced inactive | M3R basal Ca ctr inactive
Cc1cc(Cl)ccc1OCC(=O)NNC(=O)c1ccco1	none | RGS4 uninduced inactive | M3R basal Ca ctr inactive
Cc1cc(=O)oc2c(C)c(OCC(=O)N3CCN(c4cccc(Cl)c4)CC3)ccc12	none
COc1ccc(NC(=O)c2nc[nH]c2C(=O)N[C@H](C)c2ccccc2)cc1	RGS4 inh 7.64 | RGS4 block valid 17.5% | RGS4 uninduced inactive | M3R basal Ca ctr inactive
N#C/C(=C\c1cc([N+](=O)[O-])ccc1Cl)C(N)=O	RGS4 inh 5.84 | RGS4 block valid 12.5% | RGS4 uninduced inactive | M3R basal Ca ctr 8.5%
Cc1ccc(/C=c2/sc3n(c2=O)CCCN=3)o1	RGS4 inh 5.3 | RGS4 block valid inactive | RGS4 uninduced inactive | M3R basal Ca ctr 12%
COc1cccc(CN(C(=O)c2ccccc2Cl)C2CCS(=O)(=O)C2)c1 (centres undefined)	none
O=C(COC(=O)CCc1ccccc1)Nc1ccc(F)cc1Cl	none
Cc1ccccc1N=C1NC(=O)/C(=C/c2cccnc2)S1	none | RGS4 uninduced 46% | M3R basal Ca ctr inactive
CCn1c2ccccc2c2cc(NC(=O)CSc3nnc(-c4ccc(OC)cc4)n3N)ccc21	RGS4 inh 5.3 | RGS4 block valid 10% | RGS4 uninduced inactive | M3R basal Ca ctr inactive
Nn1c(Nc2ccccc2)nc2sc3c(c2c1=O)CCC3	RGS4 inh 4.83 (no result: MrgX1 PAM, MrgX1 antag, MrgX1 ag) | RGS4 block valid 13.5% | RGS4 uninduced inactive | M3R basal Ca ctr inactive
N#Cc1c(NC(=O)CSc2ncn[nH]2)sc2c1CCCC2	RGS4 inh 5.08 | RGS4 block valid 8.5% | RGS4 uninduced inactive | M3R basal Ca ctr inactive
NS(=O)(=O)c1cccc(NC(=O)COC(=O)c2cc(-c3ccc(Cl)cc3)nc3ccccc23)c1	RGS4 inh 5.58 | RGS4 block valid 14.5% | RGS4 uninduced inactive | M3R basal Ca ctr inactive
c1ccc(Nc2nc(N3CCCCC3)nc(N3CCNCC3)n2)cc1	none | RGS4 block valid inactive | RGS4 uninduced inactive | M3R basal Ca ctr 16%
O=C1/C(=C\c2ccc(O)cc2)SC(=S)N1Cc1ccccc1	RGS4 inh 8.1 | RGS4 block valid 14% | RGS4 uninduced inactive | M3R basal Ca ctr 28%
C=CCn1nc([N+](=O)[O-])nc1Sc1cccc2cccnc12	RGS4 inh 6.2 | RGS4 block valid 30% | RGS4 uninduced inactive | M3R basal Ca ctr inactive
COc1cc(S(=O)(=O)NCCCn2ccnc2)ccc1Cl	none
O=C1/C(=C/c2cccnc2)CC/C1=C\c1cccnc1	RGS4 inh 6.9 | RGS4 block valid 20% | RGS4 uninduced inactive | M3R basal Ca ctr inactive
CCC(C)[C@H](NC(=O)C1(c2ccccc2)CCN(C(=O)OC(C)(C)C)CC1)C(=O)N[C@@H](C(=O)O)c1ccccc1 (some centres undefined)	none
CC(/C=N/NC(=O)c1n[nH]c2c1CCC2)=C\c1ccccc1	none | RGS4 block valid inactive | RGS4 uninduced inactive | M3R basal Ca ctr inactive
O=C(/C=C/c1ccccn1)c1cc(Br)ccc1O	RGS4 inh 6.96 | RGS4 block valid 11.5% | RGS4 uninduced 35.5% | M3R basal Ca ctr inactive
CCOc1ccccc1NC(=O)C(C)N1C(=O)c2ccccc2S1(=O)=O (centres undefined)	none
O=C1c2cccc3c([N+](=O)[O-])c(O)cc(c23)C(=O)N1Nc1ccccc1	RGS4 inh 6.3 | RGS4 block valid 11.5% | RGS4 uninduced inactive | M3R basal Ca ctr inactive
CCCCCN(C(=O)CCC(=O)OCC(=O)N(CC#N)c1ccccc1)c1c(N)n(CCCC)c(=O)[nH]c1=O	none
Cc1[nH]n(-c2ccc(Br)cc2)c(=O)c1C=Nc1ccc(S(=O)(=O)Nc2nccs2)cc1	RGS4 inh 18 | RGS4 block valid 9.5% | RGS4 uninduced inactive | M3R basal Ca ctr inactive

From PubChem
